Bioassay records from PubChem BioAssay.
Apaf-1 inh = inhibitors of human Apaf-1 apoptosome, primary screen, biochemical, DEVD-Rh110 fluorescence, uHTS; reconstituted apoptosome caspase-3 activity; 0.71% of 330,000 active; inhibition, % at 20 µM; Apoptotic protease-activating factor 1 (Homo sapiens), O14727; active means inhibition of at least 40% at 20 µM;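 further: plate controls were DMSO wells for no effect and DEVD-CHO caspase inhibitor wells for full effect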
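System: Apoptosome proteins | Medium: Hepes pH 7.5 with detergent and BSA | Also added: Cytochrome c trigger plus (Z-DEVD)2-Rh110 caspase-3 substrate | Incubation: 30 min compound preincubation, 50 min activation, room temperature | Detection: Rhodamine 110 fluorescence at Ex 480/Em 540 nm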
UBC13 polyUb = UBC13 polyubiquitin chain formation inhibitors, primary screen, biochemical, TR-FRET, uHTS; Ubiquitin-conjugating enzyme E2 N (Homo sapiens), P61088; 0.47% of 330,000 active; inhibition, % at 20 µM; AID 485273, 2010; in the data active means inhibition above about 45%, passing the limit was not always enough; inconclusive means no clear call, values can overlap the other calls
Target sequence (P61088 whole entry, looked up): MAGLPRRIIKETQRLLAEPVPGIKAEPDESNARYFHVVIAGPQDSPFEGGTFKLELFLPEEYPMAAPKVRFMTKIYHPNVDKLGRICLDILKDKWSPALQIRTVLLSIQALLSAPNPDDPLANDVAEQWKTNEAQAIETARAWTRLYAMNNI
ZTA DNA inh = ZTA (EBV) inhibition in EBNA-1 counter-screen. 0.15% of 320,000 active. P03206. ZTA-DNA binding, fluorescence polarization. AID 2234. inhibition, % at 11 µM; in the data active means inhibition above about 33%
EBNA-1 inh = EBNA-1 DNA-binding inhibitors, primary screen, biochemical, fluorescence polarization. inhibition, % at 14.8 µM. 0.34% of 300,000 active; in the data active means inhibition above about 28%
PREPL inh = PREPL enzyme inhibitors, primary screen, biochemical, fluorescence polarization; recombinant PREPL, fluorescence polarization activity-based probe; inhibition, % at 5.96 µM; 0.68% of 320,000 active; in the data active means inhibition above about 43%;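 further: 0% = enzyme with DMSO and 100% = wells lacking enzyme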
Casp3 counter = CASP3 inhibitor validation, counterassay for project on UBE2N polyubiquitination blockers, biochemical, one dose; shares compounds with UBC13 polyUb; Recombinant caspase-3, Caspase-Glo 3/7 luminescence, 60 min; inhibition, % at 20 µM; 4% of 1,400 active; AID 488856, 2010;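 active means mean inhibition across replicates above about 26%, limit read from the data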;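 further: plate controls were DMSO with caspase-3 for no effect and DMSO wells lacking enzyme for full effect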
Target sequence (P42574 whole entry, looked up): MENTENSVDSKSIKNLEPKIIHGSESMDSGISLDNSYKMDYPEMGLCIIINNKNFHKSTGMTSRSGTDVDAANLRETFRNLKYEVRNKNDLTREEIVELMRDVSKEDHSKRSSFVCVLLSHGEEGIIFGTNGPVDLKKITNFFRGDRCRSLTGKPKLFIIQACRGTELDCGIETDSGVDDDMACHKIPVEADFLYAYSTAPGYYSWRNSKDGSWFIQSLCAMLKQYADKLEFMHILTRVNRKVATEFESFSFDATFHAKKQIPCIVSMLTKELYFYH
UBC13 conf = UBC13 polyubiquitination inhibitors, single-point retest, confirmation, biochemical, TR-FRET, single concentration; shares compounds with UBC13 polyUb; inhibition, % at 10 µM; 68% of 1,400 active; AID 488859, 2010; in the data active means inhibition above about 45%; inconclusive means no clear call, values can overlap the other calls
Numbers without * were called inactive. Most compounds without a hit are left out; they make up all but 1.7% or so of the library.

Results for Cc1ncc(S(=O)(=O)c2ccc(Cl)cc2)c(N)n1 ?
Apaf-1 inh: -4; UBC13 polyUb: 45*; ZTA DNA inh: 15; EBNA-1 inh: 3; PREPL inh: 2; Casp3 counter: -1; UBC13 conf: 49*

Results for COCCn1c(SCc2nc(N)nc(Nc3ccccc3C)n2)nc2ccccc2c1=O ?
Apaf-1 inh: -8; UBC13 polyUb: 0; ZTA DNA inh: 7; EBNA-1 inh: 1; PREPL inh: 9

How did O=C(Nc1ccc2nc(-c3cccs3)[nH]c2c1)c1cccs1 do in these assays?
Apaf-1 inh: 2; UBC13 polyUb: -5; ZTA DNA inh: -12; EBNA-1 inh: -6; PREPL inh: 9

What do the screens show for `CCn1c(NC(=O)c2cccc(Cn3cc(Cl)cn3)c2)nc2ccccc21`?
Apaf-1 inh: 32; UBC13 polyUb: 6; ZTA DNA inh: -5; EBNA-1 inh: 7; PREPL inh: 1

Results for Cc1cc(=O)oc2cc(OC(C)C(=O)NC3CCCC3)ccc12 (stereo not given) ?
Apaf-1 inh: -1; UBC13 polyUb: 4; ZTA DNA inh: 4; EBNA-1 inh: 7; PREPL inh: -2

Results for O=C(CSCc1ccc([N+](=O)[O-])cc1)N/N=C/c1cccnc1 ?
Apaf-1 inh: -1; UBC13 polyUb: 86*; ZTA DNA inh: 4; EBNA-1 inh: 5; PREPL inh: -7; Casp3 counter: -1; UBC13 conf: 96*

What do the screens show for `Cn1c(SCC(=O)c2ccc(F)cc2)ncc(C(=O)Nc2ccccc2)c1=O`?
Apaf-1 inh: 1; UBC13 polyUb: 58*; ZTA DNA inh: -7; EBNA-1 inh: -11; PREPL inh: -7; Casp3 counter: 79*; UBC13 conf: 69*

How did Cc1ccc2c(c1)[C@@H]1CN(C)CC[C@@H]1N2S(=O)(=O)c1ccc([N+](=O)[O-])cc1 do in these assays?
Apaf-1 inh: -5; UBC13 polyUb: -8; ZTA DNA inh: -8; EBNA-1 inh: -3; PREPL inh: 4

What do the screens show for `CCC(=O)NC(C)c1cc(Cl)c2ccccc2c1O` (stereo not given)?
Apaf-1 inh: 0; UBC13 polyUb: 51*; ZTA DNA inh: -12; PREPL inh: 12; Casp3 counter: 0; UBC13 conf: 34

Results for CCOc1ccc(NC(=S)N=Nc2c(O)[nH]c3ccccc23)cc1 ?
Apaf-1 inh: 14; UBC13 polyUb: 61*; ZTA DNA inh: -9; EBNA-1 inh: -2; PREPL inh: 11; Casp3 counter: 3; UBC13 conf: 77*

Results for Cc1nc2ccccc2c(=O)n1NC(=O)c1ccc(C(C)(C)C)cc1 ?
Apaf-1 inh: 6; UBC13 polyUb: 39; ZTA DNA inh: 10; EBNA-1 inh: 6; PREPL inh: -7

How did CC(C)Cn1cc(C(=O)NC2CCN(Cc3ccccc3)CC2)c2c3ccccc3n(C)c2c1=O do in these assays?
Apaf-1 inh: 19; UBC13 polyUb: 68*; ZTA DNA inh: -13; EBNA-1 inh: 3; PREPL inh: 20; Casp3 counter: -2; UBC13 conf: 45

How did CSCc1c(C(=O)NC2CCCc3ccccc32)oc2ccccc12 (stereo not given) do in these assays?
Apaf-1 inh: 12; UBC13 polyUb: 0; ZTA DNA inh: 4; EBNA-1 inh: 11; PREPL inh: 1

Results for COc1ccc(CCNC(=O)Cn2c(=O)n(-c3ccc(C)c(F)c3)c(=O)c3sccc32)cc1OC ?
Apaf-1 inh: -13; UBC13 polyUb: 49*; ZTA DNA inh: -4; EBNA-1 inh: 6; PREPL inh: 13; Casp3 counter: 0; UBC13 conf: 46*

How did CN(C)C1=NC[C@H](Cc2ccccc2)N1CCCC1CCCC1 do in these assays?
Apaf-1 inh: 18; UBC13 polyUb: 23; ZTA DNA inh: 3; EBNA-1 inh: 2; PREPL inh: -1

Results for CCCCCOC(=O)Cn1c(=O)oc2ccccc21 ?
Apaf-1 inh: 2; UBC13 polyUb: 5; ZTA DNA inh: -16; EBNA-1 inh: -10; PREPL inh: 6

What do the screens show for `CCCN(C(=O)COC(=O)Cn1c(=O)oc2ccccc21)c1c(N)n(Cc2ccccc2)c(=O)[nH]c1=O`?
Apaf-1 inh: -3; UBC13 polyUb: -1; ZTA DNA inh: 8; EBNA-1 inh: 1; PREPL inh: 15

Results for CC1CCCCN1CCNC(=O)c1ccc2c(=O)n(Cc3ccc(Cl)cc3)c(=S)[nH]c2c1 (stereo not given) ?
Apaf-1 inh: 37; UBC13 polyUb: 49*; ZTA DNA inh: -6; EBNA-1 inh: -10; PREPL inh: -47; Casp3 counter: -1; UBC13 conf: 61*

What do the screens show for `Cc1ccc2c(n1)CC(C)(C)CC2=O`?
Apaf-1 inh: -1; UBC13 polyUb: 47*; ZTA DNA inh: -7; EBNA-1 inh: -8; PREPL inh: 5; Casp3 counter: -2; UBC13 conf: 10

How did COC(=O)[C@@]12CCCCN1[C@H](c1ccc(-c3cc(C(C)=O)cs3)c(OC)c1)[C@H]1C(=O)N(C)C(=O)[C@H]12 do in these assays?
Apaf-1 inh: 10; UBC13 polyUb: 52*; ZTA DNA inh: -15; EBNA-1 inh: 5; PREPL inh: 3; Casp3 counter: -6; UBC13 conf: 36

How did CCSc1nc(N2CCCCC2)c2c(c1C#N)CCCC2 do in these assays?
Apaf-1 inh: 11; UBC13 polyUb: 47*; ZTA DNA inh: -4; EBNA-1 inh: 4; PREPL inh: -8; Casp3 counter: 2; UBC13 conf: 46*

Results for O=C(COc1ccc(Cl)cc1)OCC(=O)N1CCCc2ccccc21 ?
Apaf-1 inh: -14; UBC13 polyUb: 63*; ZTA DNA inh: 4; EBNA-1 inh: 14; PREPL inh: -3; Casp3 counter: -3; UBC13 conf: -3

What do the screens show for `CCNC(C(=O)c1c[nH]c2c(CC)cccc12)c1ccccc1` (stereo not given)?
Apaf-1 inh: 0; UBC13 polyUb: 50*; ZTA DNA inh: 5; EBNA-1 inh: -1; PREPL inh: -24; Casp3 counter: -1; UBC13 conf: 64*

What do the screens show for `Cc1ccc(Nc2nnc(-c3ccccc3N)o2)cc1C`?
Apaf-1 inh: -2; UBC13 polyUb: 46*; ZTA DNA inh: -7; EBNA-1 inh: 9; PREPL inh: 8; Casp3 counter: 39*; UBC13 conf: 2

Results for O=C(NC1CCCCCC1)c1cc2n(n1)C(C(F)(F)F)CC(c1ccco1)N2 (stereo not given) ?
Apaf-1 inh: 21; UBC13 polyUb: 4; ZTA DNA inh: -13; EBNA-1 inh: 0; PREPL inh: -10
